TCR-CD3 inh: blocks the human TCR-CD3 interaction | TAMRA-labeled TCR probe fluorescence, biochemical | inhibition, % at 9.4 µM | 360,000 compounds, 0.37% hits | AID 651800; in the data active = inhibition above about 19%;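 note: recombinant mutant TCR 2C K166C tagged with TAMRA read by polarization; 0% = receptor in buffer alone and 100% = receptor with positive control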
PME-1 inh: blocks human protein phosphatase methylesterase 1; Q9Y570; recombinant PME-1, FP-Rh probe fluorescence polarization; inhibition, % at 5.9 µM; 320,000 compounds, 0.53% hits;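 active = inhibition above the campaign mean of all compounds plus 3 SD, cut at about 26% in these data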;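 note: competitive labeling of PME-1 active site by serine hydrolase directed probe; 0% = PME-1 with DMSO and 100% = wells lacking PME-1 enzyme; inhibitors block probe labeling so polarization falls and inhibition rises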
HTRA1 inh: inhibitors of human serine peptidase HTRA1; 340,000 compounds, 0.5% hits; inhibition, % at 5.96 µM; recombinant HTRA1, FP-rhodamine activity-based probe, fluorescence polarization; Q92743; AID 504803; in the data active = inhibition above about 36%;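 note: 0% = enzyme with DMSO and 100% = wells lacking enzyme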
Fam108B counter: blocks mouse Fam108B hydrolase in RBBP9 counter-screen; recombinant Fam108B, FP-Rh probe fluorescence polarization; inhibition, % at 9.51 µM; 300,000 compounds, 0.33% hits; AID 1947;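 active = inhibition above the screen mean inhibition plus 3 SD, computed separately per campaign, cut at about 18% in these data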;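 note: inhibitors lower polarization as less probe binds the enzyme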
ABHD4 inh: ABHD4 (mouse) inhibition, primary FP screen; purified mABHD4, FP-Rh probe fluorescence polarization; inhibition, % at 8.92 µM; 370,000 compounds, 0.54% hits; AID 720543;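 active = inhibition exceeding the mean over every tested compound plus 3 SD, cut at about 30% in these data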;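 note: 0% = plate median of compound wells and 100% = S159A mutant with DMSO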
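System: mouse ABHD4 enzyme, wild type / Medium: HEPES pH 7.0, NaCl, Pluronic buffer / Reagent: FP-Rh activity-based fluorescent probe / Control set: S159A mutant high control, sample median low control / Detection: fluorescence polarization with parallel and perpendicular emission, 525/598 nm / Schedule: 45 min + 60 min at 25 °C / Compound dosing: 8.92 µM, single dose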
SIAE inh: blocks human sialic acid acetylesterase | Q9HAT2 | SIAE FP-Rh probe binding, fluorescence polarization | inhibition, % at 9.66 µM | 370,000 compounds, 0.69% hits;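 active = inhibition above a cutoff: mean of compounds within the control limits plus 3 SD of those, cut at about 17% in these data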;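 note: 0% = plate median of compound wells and 100% = probe without SIAE protein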
Target sequence (Q9HAT2 whole entry, looked up): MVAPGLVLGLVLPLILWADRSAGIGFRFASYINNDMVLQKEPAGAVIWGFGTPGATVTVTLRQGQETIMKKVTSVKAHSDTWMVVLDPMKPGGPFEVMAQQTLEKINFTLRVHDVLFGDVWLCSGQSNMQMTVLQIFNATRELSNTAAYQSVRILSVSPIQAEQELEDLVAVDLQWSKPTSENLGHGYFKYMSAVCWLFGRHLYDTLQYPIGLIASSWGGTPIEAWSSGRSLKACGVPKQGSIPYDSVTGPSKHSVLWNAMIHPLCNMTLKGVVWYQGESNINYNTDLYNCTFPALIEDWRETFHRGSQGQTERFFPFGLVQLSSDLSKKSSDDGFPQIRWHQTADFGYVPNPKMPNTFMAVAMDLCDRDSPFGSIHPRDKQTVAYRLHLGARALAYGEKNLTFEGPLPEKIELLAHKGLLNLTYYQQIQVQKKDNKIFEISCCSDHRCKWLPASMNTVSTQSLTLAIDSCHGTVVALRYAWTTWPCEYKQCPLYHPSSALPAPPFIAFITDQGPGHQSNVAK
SIAE inh conf: human SIAE inhibition, confirmation; shares compounds with SIAE inh; 2,300 compounds, 13% hits; inhibition, % at 9.66 µM; SIAE FP-Rh activity-based probe, fluorescence polarization;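 active = mean inhibition of the replicates above the hit cutoff set in the primary screen, cut at about 17% in these data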;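 note: 0% = SIAE with DMSO and probe and 100% = probe without SIAE; inhibitors lower polarization as more probe stays unbound to SIAE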
Starred values were filed as active, the others as inactive; · = no result shown. Most compounds without a hit are left out; they make up all but 1.8% or so of the library.

SMILES	TCR-CD3 inh	PME-1 inh	HTRA1 inh	Fam108B counter	ABHD4 inh	SIAE inh	SIAE inh conf
COc1cc(C(=O)Nc2c(C(=O)O)[nH]c3ccccc23)cc(OC)c1OC	-2	·	1	·	3	0	·
CCCCCC(=O)Nc1ccc(-c2csc(N)n2)cc1	-6	0	0	-1	3	18*	-2
Cc1nc(SCC(N)=O)[nH]c(=O)c1C	·	·	·	·	4	-2	·
COc1ccc(/C=N\NC(=O)/C(=C\Nc2nccc(C)n2)NC(=O)c2ccccc2)cc1	-2	3	-8	5	14	0	·
CC(C)C1=CC2C3C(=O)N(c4ccccc4)C(=O)C3C1C(=O)C2(C)O (configuration not stated)	7	·	·	·	2	21*	3
CCN1CCN(CC(=O)Nc2cc(S(=O)(=O)N3CCCCC3)ccc2Cl)CC1	-1	·	5	·	20	4	·
Cc1c(C(=O)Nc2ccccc2)c2ccc(C(F)(F)F)cc2n1O	4	1	·	4	-5	25*	29*
C=CCN(C)CC#Cc1ccccc1C	·	·	·	·	0	0	·
COc1ccc(C(=O)CCNc2ccc3c(c2)OCCO3)cc1	0	2	3	-1	4	18*	4
CCOC(=O)N/N=C/c1ccc(N(CC)CC)cc1O	-4	2	0	1	7	18*	-2
Cc1ccccc1NS(=O)(=O)c1ccc(C(=O)N2CCN(S(=O)(=O)c3ccccc3)CC2)cc1	4	9	0	0	3	19*	-7
CCNC(=S)Nc1cc(C(=O)N2CCCC2)ccc1N1CCCC1	2	-1	0	1	1	23*	1
Nc1ccc(-c2nc3ccc(N)cc3[nH]2)cc1	-9	0	10	3	15	25*	8
O=C1[C@@H](CCc2ccccc2)[C@@H]2c3ccccc3C=NN2[C@@H]2c3ccccc3C=NN12	·	·	·	·	-7	18*	7
Cc1cc(C(=O)COC(=O)c2ccc(Cl)c(S(N)(=O)=O)c2)c(C)n1CC1CCCO1 (configuration not stated)	-2	2	-5	2	2	-2	·
Cc1ccc2c(c1)=C(c1sc(N(C)c3ccc(O)cc3)nc1O)C(=O)N=2	-1	9	-3	7	19	17*	8
C[C@@H](CO)N(Cc1cn(Cc2ccccc2)nn1)S(=O)(=O)c1ccc(F)cc1Br	·	·	·	·	3	1	·
Cc1cc(C(=O)Nc2ccc(Nc3ccccc3)cc2)ccc1[N+](=O)[O-]	7	1	12	2	12	19*	19*
O=C(Cc1cn(Cc2ccccc2)c2ccccc12)Nc1ccc(Nc2cccnc2)c(Br)c1	-3	·	·	·	16	18*	16
CCOc1ccc(OCC)c(NS(=O)(=O)c2cn(C)cn2)c1	2	-6	8	-2	1	0	·
C=CCCC(=O)Nc1nc(C)c(-c2csc(Nc3cc(OC)ccc3OC)n2)s1	-7	24	11	17	13	6	·
CCOc1ccc(C2C3=C(Nc4nc(N)[nH]c(=O)c42)c2ccccc2C3=O)cc1 (configuration not stated)	-3	4	16	7	9	11	·
O=C(NCc1ccc(Cl)cc1)c1cc2ccccn2n1	-8	4	-3	2	-2	54*	4
O=C(CSc1nc(O)c(C2CCCCC2)c(=O)[nH]1)NCC1CCCO1 (configuration not stated)	-4	1	6	1	7	17*	6
CN(c1ccc(NC(=O)CCc2c[nH]c3ccccc23)cc1)c1ccccn1	-3	·	·	·	-1	27*	22*
CC(C)[C@H]1Cn2nnc(-c3ccccc3)c2Cn2c3ccccc3c(=O)n21	·	·	·	·	1	2	·
Cc1nn(-c2ccccc2)c(N2CCCC2)c1/C=N/NC(=O)c1cc(-c2ccccc2)nc2ccccc12	1	-3	-30	-6	8	-12	·
CCCCOCCCNC(=O)C[C@@H]1C[C@@]2(C(=O)OCC)CCC=C2N(Cc2cccc3ccccc23)C1=O	7	·	·	·	-13	-1	·

Assay outcomes deposited in PubChem by The Scripps Research Institute Molecular Screening Center.
